The target of series [1] is Proto-oncogene tyrosine-protein kinase Src (Homo sapiens, UniProt P12931). Description: Inhibition of Src.
Series [2] has as its target Vascular endothelial growth factor receptor 2 (Homo sapiens, UniProt P35968). Description: Inhibition of VEGFR2.
Series [3] addresses Tyrosine-protein kinase Yes (Homo sapiens, UniProt P07947). Description: Inhibition of YES.
A short description of series [4]: Stability at 120 degC after 1 hr. The conditions noted are these: for remaining at 1 h: read-out: Stability. In kind it is physicochemical. The procedure, abridged:
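Prodrugs at 0.5% in 0.5% HPMC/5% dextrose, pH 6.7, in closed vials, autoclaved at 120 °C for 1 h. After cooling, percent remaining was assessed by reverse-phase HPLC with diode-array and ELSD detection.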

Series [5] can be described thus: Tmax in C57BL/6 mouse retina at 137 nM instilled per eye. In kind it is ADME, organism-based. The conditions noted are these: topical or ocular, 137 nM per eye. The gist of the method:
(§1)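 One 10 µL topical drop per eye (70 µg, 137 nmol; 0.7% w/v in 27% w/v PL90G aqueous formulation) to 20 male C57BL/6 mice. Composite sampling, N = 4 per time point at 0.5, 1, 3, 7 and 24 h. Cornea, retina and choroid/sclera eye cup were dissected and plasma taken at euthanasia. LC/MS/MS quantitation; Tmax and Cmax from measured levels; AUC by linear trapezoidal rule on mean data.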

Series [6] can be described thus: Cmax in C57BL/6 mouse retina at 137 nM instilled per eye. In kind it is ADME, organism-based. Also noted: dose 137 nM, route ophthalmic. The note with it: topical or ocular, 137 nM per eye. The gist of the method: as §1
The nature of series [7]: AUC (0 to 24 hrs) in C57BL/6 mouse retina at 137 nM instilled per eye. The class given is ADME, organism-based. Also noted: time < 24 hr, dose 137 nM, route ophthalmic. The note with it: topical or ocular, 137 nM per eye. The procedure, abridged:
as §1

Series [8] is described as follows: Tmax in C57BL/6 mouse choroid/sclera at 137 nM instilled per eye. The class given is ADME, organism-based. The note with it: topical or ocular, 137 nM per eye. The gist of the method:
as §1

Series [9] is described as follows: Cmax in C57BL/6 mouse choroid/sclera at 137 nM instilled per eye. The class given is ADME, organism-based. Also noted: dose 137 nM, route ophthalmic. The conditions noted are these: topical or ocular, 137 nM per eye. The gist of the method: as §1
The nature of series [10]: Tmax in C57BL/6 mouse cornea at 137 nM instilled per eye. The class given is ADME, organism-based. The conditions noted are these: topical or ocular, 137 nM per eye. The procedure, abridged: as §1
A short description of series [11]: Cmax in C57BL/6 mouse cornea at 137 nM instilled per eye. The class given is ADME, organism-based. Details: dose 137 nM, route ophthalmic. The note with it: topical or ocular, 137 nM per eye. The gist of the method: as §1
Series [12] can be described thus: AUC (0 to 24 hrs) in C57BL/6 mouse cornea at 137 nM instilled per eye. The class given is ADME, organism-based. Also noted: dose 137 nM, time < 24 hr, route ophthalmic. The conditions noted are these: topical or ocular, 137 nM per eye. The procedure, abridged: as §1
The nature of series [13]: AUC (0 to 24 hrs) in C57BL/6 mouse choroid/sclera at 137 nM instilled per eye. The class given is ADME, organism-based. The conditions noted are these: topical or ocular, 137 nM per eye. Also noted: time < 24 hr, dose 137 nM, route ophthalmic. The procedure, abridged: as §1
Series [14] is described as follows: Tmax in C57BL/6 mouse plasma at 137 nM instilled per eye. The class given is ADME, organism-based. The note with it: topical or ocular, 137 nM per eye. The procedure, abridged:
as §1

A short description of series [15]: Cmax in C57BL/6 mouse plasma at 137 nM instilled per eye. Also noted: dose 137 nM, route ophthalmic. In kind it is ADME, organism-based. The note with it: topical or ocular, 137 nM per eye. The gist of the method:
as §1

Series [16] is described as follows: Antiproliferative activity against VEGF-stimulated human RMVEC cells after 48 hrs. In kind it is functional, cell-based. The gist of the method: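 Human retinal microvascular endothelial cells (~1.5 × 10³/well) were made quiescent for ~48 h in growth-factor-free medium with 10% FBS. Cells were pretreated ~60 min with compound (5–0.00229 or 2–0.00195 µM) in medium with 10% FBS and 50 µg/mL heparin. VEGF 50 ng/mL was added for 48 h at 37 °C/5% CO₂. XTT read at 492/690 nm; IC50 by nonlinear regression.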

The nature of series [17]: Half life in C57BL/6 mouse administered topically at 0.7% w/v thrice a day. The conditions noted are these: in vivo, topical or ocular. In kind it is ADME, organism-based.
For series [18], the system named is Mus musculus. Description: Reduction of VEGF-induced retinal leak in BALB/c mouse administered topically at 137 nM q.d. The class given is functional. Also noted: scale not given: the % may be the effect or the level left.
For series [19], the system named is Mus musculus. Description: Reduction of VEGF-induced retinal leak in BALB/c mouse administered topically at 137 nM thrice a day. The class given is functional. Also noted: scale not given: the % may be the effect or the level left.
Series [20] concerns Mus musculus. Description: Inhibition of FAK-Y861 phosphorylation in mouse at 5 mg/kg.

Molecules are shown by their SMILES.

By IC50 is commonly meant the concentration that inhibits the measured activity by half. One may read the Tmax as the time from dosing to the highest level. As usually defined, the Cmax is the peak of the concentration-time curve. The AUC(0-t) is the area under the concentration-time curve up to a stated or last time point. Usually half-life stands for the time in which the quantity being followed falls by half. A word on the inhibition in vivo: it is the change of the read-out against control, counted positive when it falls.

Chain of Vascular endothelial growth factor receptor 2 (P35968 whole entry): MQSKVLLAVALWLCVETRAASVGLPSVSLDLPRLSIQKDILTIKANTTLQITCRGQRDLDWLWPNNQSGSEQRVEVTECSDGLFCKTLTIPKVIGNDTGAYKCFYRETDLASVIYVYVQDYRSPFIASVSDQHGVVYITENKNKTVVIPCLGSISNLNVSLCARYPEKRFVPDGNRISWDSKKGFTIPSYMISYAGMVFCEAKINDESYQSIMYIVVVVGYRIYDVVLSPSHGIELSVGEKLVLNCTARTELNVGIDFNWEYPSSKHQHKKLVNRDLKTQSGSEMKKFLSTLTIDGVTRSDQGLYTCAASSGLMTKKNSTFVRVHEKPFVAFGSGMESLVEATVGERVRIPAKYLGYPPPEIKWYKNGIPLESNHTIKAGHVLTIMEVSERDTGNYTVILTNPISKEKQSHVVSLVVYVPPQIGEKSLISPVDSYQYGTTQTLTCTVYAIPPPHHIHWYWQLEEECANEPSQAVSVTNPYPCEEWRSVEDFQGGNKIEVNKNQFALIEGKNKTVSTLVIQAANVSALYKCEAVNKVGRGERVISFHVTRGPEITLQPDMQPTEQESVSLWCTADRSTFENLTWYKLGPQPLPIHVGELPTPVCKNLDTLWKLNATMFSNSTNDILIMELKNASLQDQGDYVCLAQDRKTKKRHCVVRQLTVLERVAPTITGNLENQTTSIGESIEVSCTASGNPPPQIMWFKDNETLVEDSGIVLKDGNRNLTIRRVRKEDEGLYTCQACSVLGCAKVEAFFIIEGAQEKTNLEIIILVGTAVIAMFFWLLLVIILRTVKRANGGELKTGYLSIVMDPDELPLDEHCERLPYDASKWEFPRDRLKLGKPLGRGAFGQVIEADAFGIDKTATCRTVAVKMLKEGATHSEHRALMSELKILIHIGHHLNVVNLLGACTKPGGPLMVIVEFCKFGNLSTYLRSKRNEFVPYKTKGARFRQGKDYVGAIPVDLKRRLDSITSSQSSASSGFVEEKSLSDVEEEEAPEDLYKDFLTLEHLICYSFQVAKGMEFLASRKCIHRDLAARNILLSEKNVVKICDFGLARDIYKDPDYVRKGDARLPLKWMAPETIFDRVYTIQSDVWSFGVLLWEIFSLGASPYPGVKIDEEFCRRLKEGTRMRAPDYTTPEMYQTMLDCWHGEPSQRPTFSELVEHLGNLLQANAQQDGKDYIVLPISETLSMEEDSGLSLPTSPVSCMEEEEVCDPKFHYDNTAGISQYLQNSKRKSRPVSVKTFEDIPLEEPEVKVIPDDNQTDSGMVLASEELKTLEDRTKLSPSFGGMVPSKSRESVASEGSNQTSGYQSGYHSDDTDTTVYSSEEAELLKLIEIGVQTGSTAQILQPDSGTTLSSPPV
Chain of Proto-oncogene tyrosine-protein kinase Src (P12931 2-536 limits assumed): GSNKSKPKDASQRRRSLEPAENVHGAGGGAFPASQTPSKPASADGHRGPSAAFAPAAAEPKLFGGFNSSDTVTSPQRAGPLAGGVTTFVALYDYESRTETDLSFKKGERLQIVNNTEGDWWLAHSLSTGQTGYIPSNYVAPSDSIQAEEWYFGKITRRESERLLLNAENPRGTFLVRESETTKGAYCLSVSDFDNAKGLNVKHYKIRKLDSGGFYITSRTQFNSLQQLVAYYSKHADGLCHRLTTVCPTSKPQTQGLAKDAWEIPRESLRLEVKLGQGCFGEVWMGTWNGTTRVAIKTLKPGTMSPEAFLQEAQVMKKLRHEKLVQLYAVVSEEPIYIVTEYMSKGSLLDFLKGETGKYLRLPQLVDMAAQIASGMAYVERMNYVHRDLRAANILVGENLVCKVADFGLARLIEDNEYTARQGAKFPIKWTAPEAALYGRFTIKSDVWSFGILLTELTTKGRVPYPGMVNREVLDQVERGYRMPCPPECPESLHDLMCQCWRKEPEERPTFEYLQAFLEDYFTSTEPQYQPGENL
Chain of Tyrosine-protein kinase Yes (P07947 whole entry): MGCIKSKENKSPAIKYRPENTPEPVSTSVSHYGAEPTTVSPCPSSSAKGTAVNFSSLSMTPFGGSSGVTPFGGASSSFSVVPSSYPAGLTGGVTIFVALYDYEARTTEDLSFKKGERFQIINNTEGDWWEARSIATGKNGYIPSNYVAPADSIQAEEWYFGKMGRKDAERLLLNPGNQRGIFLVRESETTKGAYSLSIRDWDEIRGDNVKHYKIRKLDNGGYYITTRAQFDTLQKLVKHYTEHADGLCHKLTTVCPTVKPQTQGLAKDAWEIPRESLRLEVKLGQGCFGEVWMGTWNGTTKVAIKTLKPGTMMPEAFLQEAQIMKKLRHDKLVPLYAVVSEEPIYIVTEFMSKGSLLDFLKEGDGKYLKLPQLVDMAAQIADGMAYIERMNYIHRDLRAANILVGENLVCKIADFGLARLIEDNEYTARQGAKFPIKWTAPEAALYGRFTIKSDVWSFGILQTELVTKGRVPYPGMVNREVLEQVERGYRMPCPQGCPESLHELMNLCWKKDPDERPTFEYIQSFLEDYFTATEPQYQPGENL

`Cc1cc(-c2cc(O)ccc2Cl)cc2nnc(Nc3ccc(OCCN4CCCC4)cc3)nc12`: the 50% inhibitory concentration (IC50) in series [1] is 1.8 nM; in series [2], 2.2 nM; in series [3], 0.3 nM; in series [16], 610 nM. Moreover, the Stability entry in [4] (1 h) is “Stable”. The Tmax at 0.137 µM in series [5] was determined as 30 min; in series [8] it was 30 min; in series [10] it was 30 min; in [14], 360 min. Also, the maximum concentration (Cmax) at 0.137 µM in series [6] was 3.6 µM; in [9], 23.4 µM; in series [11] it was 64 µM; in series [15], 0.002 µM. For the same compound, the area under the curve AUC(0-t) at 24 h, 0.137 µM stood at 3.2 µg·h/mL in series [7], 560 µg·h/mL in [12] and 240 µg·h/mL in series [13]. Moreover, in series [17], the half-life is 30 min. Further, the results for the Activity in [18] and in series [19] were 60% and 85%, respectively. Also, the inhibition in vivo at 5 mg/kg in series [20] was over 90%.
Turning to `Cc1cc(-c2cc(O)ccc2Cl)cc2nnc(Nc3ccc(S(=O)(=O)C4CCNCC4)cc3)nc12`, in [2], the IC50 turned out to be 1.7 nM.
For `CC(=O)Oc1ccc(Cl)c(-c2cc(C)c3nc(Nc4ccc(OCCN5CCCC5)cc4)nnc3c2)c1`, in series [4], the remaining at 1 h was under 20%.
On the same count and under the same terms, then `Cc1cc(-c2cc(OP(=O)(O)O)ccc2Cl)cc2nnc(Nc3ccc(OCCN4CCCC4)cc3)nc12`, with under 20%.
For `Cc1cc(-c2cc(O)ccc2Cl)cc2nnc(Nc3ccc(C(=O)N4CCNCC4)cc3)nc12`, in series [2], the IC50 came out at 1.8 nM.
